In ChEMBL document CHEMBL1129956, “4-substituted-3-phenylquinolin-2(1H)-ones: acidic and nonacidic glycine site N-methyl-D-aspartate antagonists with in vivo activity” (J Med Chem, 1997):
Activity calls are given as the source filed them. The rule behind the calls is not given here.

Experiments:
[1] = tested on: Mus musculus; assay: compound was evaluated in vivo for their ability to protect against audiogenic seizure in DBA/2 mice when administered 20 mg/kg ip 30 min prior to noise stimulation (expressed as no of mice protected/tested); 1/8; type: functional, organism-based; design: dose 20 mg/kg
Method in brief: (§1)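 DBA/2 mice given compound intraperitoneally 30 min before noise stimulation, with protection from audiogenic seizure scored. Results are reported as an ED50 (mg/kg) or as number of mice protected per number tested at a single dose.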

[2] = biological target: Glutamate receptor ionotropic, NMDA 1 (Rattus norvegicus, UniProt P35439); assay: In vitro ability to displace [3H]L-689,560 binding to glycine site on the N-methyl-D-aspartate (NMDA) glutamate receptor 1 from rat cortical membranes
Method in brief: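 Glycine-site antagonist [3H]L-689,560 displaced from rat cortex/hippocampus membranes. IC50 (concentration inhibiting 50% of specific binding) taken from 5-point inhibition curves as the geometric mean of at least three experiments. A compound giving under 50% inhibition at 100 μM in two experiments is reported as >100 μM.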

[3] = tested on: Mus musculus; assay: Compound was evaluated in vivo for their ability to protect against audiogenic seizure in DBA/2 mice when administered 20 mg/kg ip 30 min prior to noise stimulation out of 8 mice tested; settings: route intraperitoneal
[4] = tested on: Mus musculus; assay: compound was evaluated in vivo for their ability to protect against audiogenic seizure in DBA/2 mice when administered 100 mg/kg ip 30 min prior to noise stimulation out of 8 mice tested; type: functional; settings: route intraperitoneal; method in brief: as §1
[5] = biological target: Glutamate NMDA receptor (Rattus norvegicus) (UniProt P35439+Q00959+Q00960+Q00961+Q62645+Q8VHN2+Q9R1M7); assay: (§2) Evaluated to antagonize NMDA responses in a rat cortical slice preparations; type: functional
Method in brief: (§3)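 Rat cortical slice preparation; antagonist-induced rightward shift of the NMDA concentration–response curve used to calculate apparent Kb; values are the means of three determinations.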

[6] = tested on: Mus musculus; assay: Evaluated in vivo for their ability to protect against audiogenic seizure in DBA/2 mice when administered 20 mg/kg ip 30 min prior to noise stimulation out of 8 mice tested; settings: route intraperitoneal
[7] = tested on: Mus musculus; assay: compound was evaluated in vivo for their ability to protect against audiogenic seizure in DBA/2 mice when administered 10 mg/kg ip 30 min prior to noise stimulation out of 8 mice tested; type: functional; settings: route intraperitoneal; method in brief: as §1
[8] = tested on: Mus musculus; assay: In vivo ability to protect against audiogenic seizure in DBA/2 mice when administered 20 mg/kg ip 30 min prior to noise stimulation out of 8 mice tested; type: functional, organism-based; design: dose 20 mg/kg; method in brief: as §1
[9] = biological target: Glutamate receptor ionotropic, NMDA 1 (Rattus norvegicus) (UniProt P35439); assay: In vitro ability to displace [3H]L-689,560 binding to glycine site on the N-methyl-D-aspartate glutamate receptor 1 from rat cortical membranes at […]
[10] = tested on: Mus musculus; assay: compound was evaluated in vivo for their ability to protect against audiogenic seizure in DBA/2 mice when administered 20 mg/kg ip 30 min prior to noise stimulation out of 8 mice tested; type: functional; settings: route intraperitoneal; method in brief: as §1
[11] = tested on: Mus musculus; assay: Compound was evaluated in vivo for their ability to protect against audiogenic seizure in DBA/2 mice when administered 20 mg/kg ip 30 min prior to noise stimulation out of 8 mice tested; type: functional; settings: route intraperitoneal; method in brief: as §1
[12] = tested on: Mus musculus; assay: compound was evaluated in vivo for their ability to protect against audiogenic seizure in DBA/2 mice when dosed ip 30 min prior to noise stimulation and it is evaluated as ED50 value; type: functional; method in brief: as §1
[13] = biological target: Glutamate receptor ionotropic, NMDA 1 (Rattus norvegicus) (UniProt P35439); assay: as §2; type: functional; method in brief: as §3

| SMILES | IC50 [2] [nM] | Kb [5] [nM] | further results |
| --- | --- | --- | --- |
| COC(=O)C(=O)Nc1c(-c2ccccc2)c(O)nc2cc(Cl)ccc12 | 2700 | – | ED50 [1]: inactive |
| COC(=O)COc1c(-c2ccccc2)c(O)nc2cc(Cl)ccc12 | 3200 | 960 | No. of mice protected [4]: 1 |
| Oc1nc2cc(Cl)ccc2c(OCc2ccccc2)c1-c1ccccc1 | ~10000 | – | – |
| O=C(O)c1c(-c2ccccc2)c(=O)[nH]c2cc(Cl)ccc12 | 900 | – | – |
| CN(C)CCNc1c(-c2ccccc2)c(=O)[nH]c2cc(Cl)ccc12 | 3200 | – | – |
| COC(=O)c1c(-c2ccccc2)c(O)nc2cc(Cl)ccc12 | – | – | inhibition [9]: 69% |
| Oc1nc2cc(Cl)ccc2c(NCc2ccccc2)c1-c1ccccc1 | 2000 | > 3000 | No. of mice protected [6]: 1 |
| O=C(O)Cc1c(-c2ccccc2)c(O)nc2cc(Cl)ccc12 | – | 1400 | No. of mice protected at 20 mg/kg [10]: 0 mg/kg |
| N#CCCc1c(-c2ccccc2)c(=O)[nH]c2cc(Cl)ccc12 | 750 | – | – |
| Oc1nc2cc(Cl)ccc2c(OCc2ccccn2)c1-c1ccccc1 | 2800 | – | No. of mice protected [11]: 1 |
| O=C(O)COc1c(-c2cccc(Oc3ccccc3)c2)c(O)nc2cc(Cl)ccc12 | – | 560 | No. of mice protected [6]: 0 |
| O=C(O)CCc1c(-c2ccccc2)c(=O)[nH]c2cc(Cl)ccc12 | 170 | – | – |
| O=c1[nH]c2cc(Cl)ccc2c(O)c1-c1cccc(Oc2ccccc2)c1 | – | – | ED50 [12]: 0.9 mg/kg |
| O=C(O)c1c(-c2ccccc2)c(O)nc2cc(Cl)ccc12 | – | – | No. of mice protected [11]: 1; Kb [13]: 1300 nM |

The next lines start with results.

| IC50 [2] [nM] | Kb [5] [nM] | SMILES | further results |
| --- | --- | --- | --- |
| ~50000 | – | CO/N=C(\C)COc1c(-c2ccccc2)c(O)nc2cc(Cl)ccc12 | No. of mice protected [3]: 0 |
| – | 4000 | COC(=O)Cc1c(-c2ccccc2)c(O)nc2cc(Cl)ccc12 | No. of mice protected [6]: 1 |
| 1200 | – | N#CCOc1c(-c2cccc(Oc3ccccc3)c2)c(O)nc2cc(Cl)ccc12 | No. of mice protected [7]: 1; No. of mice protected [6]: 8 |
| 14700 | – | CC(=O)Nc1c(-c2ccccc2)c(O)nc2cc(Cl)ccc12 | No. of mice protected [8]: inactive |
| > 100000 | – | CNc1c(-c2ccccc2)c(=O)[nH]c2cc(Cl)ccc12 | – |
| – | > 10000 | N#CCCc1c(-c2ccccc2)c(O)nc2cc(Cl)ccc12 | No. of mice protected [6]: 0 |
| > 100000 | – | CCc1c(-c2ccccc2)c(O)nc2cc(Cl)ccc12 | – |
| 6700 | – | Nc1c(-c2ccccc2)c(=O)[nH]c2cc(Cl)ccc12 | – |
| – | 12000 | CN(C)CCNc1c(-c2ccccc2)c(O)nc2cc(Cl)ccc12 | No. of mice protected [4]: 8; No. of mice protected [6]: 0 |
| > 100000 | – | O=c1[nH]c2cc(Cl)ccc2cc1-c1ccccc1 | – |
| 500 | 4600 | COC(=O)CCc1c(-c2ccccc2)c(O)nc2cc(Cl)ccc12 | No. of mice protected [10]: 0 |
| 420 | 3400 | Nc1c(-c2cccc(Oc3ccccc3)c2)c(O)nc2cc(Cl)ccc12 | No. of mice protected [6]: 2 |
| 580 | – | O=C(O)C(=O)Nc1c(-c2ccccc2)c(=O)[nH]c2cc(Cl)ccc12 | – |
| – | 2900 | O=S(=O)(Nc1c(-c2ccccc2)c(O)nc2cc(Cl)ccc12)c1ccccc1 | No. of mice protected [6]: 1 |
| – | 2200 | O=C(O)CCc1c(-c2ccccc2)c(O)nc2cc(Cl)ccc12 | No. of mice protected [10]: 1 |
| > 100000 | – | COc1c(-c2ccccc2)c(=O)[nH]c2cc(Cl)ccc12 | – |
